Results from the EternaBench riboswitch data.

System: MS2 coat protein
Assay: apparent Kd, MS2 coat protein; higher = weaker binding; RNA-MaP array; FMN 200 µM where present
Procedure, shortened: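 Two titrations, one without ligand and one with constant ligand, were run with SNAP-549-labelled MS2 coat protein from 0.7 or 1.5 nM, doubling to 3 µM. The targets were designs transcribed by stalled E. coli RNA polymerase on Illumina sequencing-chip clusters, in 100 mM Tris-HCl pH 7.5, 80 mM KCl, 4 mM MgCl2, BSA, DTT, yeast tRNA and Tween-20. The apparent Kd is the median of filtered per-cluster binding-curve fits, with green signal normalised to red-channel RNA signal and control-cluster median Fmax.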

[1] = designed as: ON switch for flavin mononucleotide, no ligand
[2] = ligand present: flavin mononucleotide, designed as: ON switch for flavin mononucleotide
[3] = designed as: OFF switch for flavin mononucleotide, no ligand
[4] = ligand present: flavin mononucleotide, designed as: OFF switch for flavin mononucleotide

For “AGUAAGAUGCAGAAGGUGUUAGCUAGAGCUACGACAUGAGGAUCACCCAUGUACUAGAAACAGUACAAGGAUAUGCAUCUUACU”, the “apparent Kd” value [1] was 18.4 nM and the “apparent Kd” value [2] was 6.43 nM.

For “GGGUCACAUGAGGAUCACCCAUGUGAGGAUAUGAUACUAUGUACUUCGGUACAUAGUAUCAGAAGGCACAUAAA”, the “apparent Kd” value [3] was 36.6 nM and the “apparent Kd” value [4] was 123 nM.

In the case of “AUUGCCUUUGUCAGGAUAUCUGAGGUCGAAAGUGAAGAGAAGGGACAUGAGGAUCACCCAUGUAGUGGUACGCA”, the “apparent Kd” value [3] is reported as 144 nM and the “apparent Kd” value [4] is reported as 431 nM.

With “CUGACGGCAGGAUAUACAUGAGGAUCACCCAUGUAAAUUUUUCGUUUACCUUGACCGUGUAGAAGGGCCCAACC” the “apparent Kd” value [3] was 14.8 nM and the “apparent Kd” value [4] was 14.7 nM.

For “AAAGGAUCAGGAUAUGCGUGGAAAAAGUGUAUUCAAAAAAAACAUGAGGAUCACCCAUGUAGAAGGGAUCCAAA”, the “apparent Kd” value [3] was 182 nM and the “apparent Kd” value [4] was 657 nM.

With “GGAGCAAGUGUCAGGAUAUCGUGGUCGAUAGAUCACGAGAAGGGACAUGAGGAUCACCCAUGUGUCCUAGCUCC” the “apparent Kd” value [3] was 262 nM and the “apparent Kd” value [4] was 484 nM.

For “AGAUUGCAUGAGGAUAUCGUAUUAGAUAUAAUGCGAGAAGGCAUGACAUGAGGAUCACCCAUGUAGUGUGGGUU”, the “apparent Kd” value [3] was 55.9 nM and the “apparent Kd” value [4] was 40.2 nM.

“CAAUUGGCACAGAAGGGUGACAUGAGGAUCACCCAUGUAGCGUGGCACUUAGGAGGAGCCACGCCACAGGAUAUGUGCGGGCAC” was tested, and the “apparent Kd” value [1] was 76.4 nM and the “apparent Kd” value [2] was 111 nM.

“CAUGUCCUCACAGGAUAUGCACCACUUUGUGGUGCAGAAGGGUGAAUACAUGAGGAUCACCCAUGUGGACAUGAUAUAUUUAAG” was tested, and the “apparent Kd” value [1] was 1200 nM and the “apparent Kd” value [2] was 75.4 nM.

In the case of “GGUCGUCACAUUUACAUGAGGAUCACCCAUGUCGAAAGACAUGAGGAUAUGCUACCUAAUUGGUAGCAGAAGGCAUGGACGACC”, the “apparent Kd” value [1] is reported as 455 nM and the “apparent Kd” value [2] is reported as 234 nM.

With “GGGUGUGAAGGAUAUACAUGAGGAUCACCCAUGUGAGAGGAGGAGGUUGAGGAGGUUGGUAGAAGGUCAGGAGG” the “apparent Kd” value [3] was 169 nM and the “apparent Kd” value [4] was 142 nM.

For “AAACAUGUCCGAGGAUAUCUGGAAACAUUUUCAAGAGAAGGCGGACAUGAGGAUCACCCAUGUCUCUCCUCAUCAAAUCCAAGC”, the “apparent Kd” value [3] was 8.2 nM and the “apparent Kd” value [4] was 44.9 nM.

With “GGGUGGCGUAUAGGAUAUAUGGUACAUGAGGAUCACCCAUGUACAUAUGAUGUUCAUGUUUGUGUAUAGAAGGAUACGUCGGGA” the “apparent Kd” value [1] was 9.44 nM and the “apparent Kd” value [2] was 8.86 nM.

In the case of “UGUCGGAGCAGAGGAUAUACAUGAGGAUCACCCAUGUAAAUGGAAUAAGCCUGGAAACAGGCAAUGUAGAAGGCUGCUCCGACA”, the “apparent Kd” value [3] is reported as 69 nM and the “apparent Kd” value [4] is reported as 628 nM.

For “CGCUCUAUAUAUUUGGCAAGAAUCAGAAGGCGUUACAUGAGGAUCACCCAUGUUUUGUAUAGUAACGAGGAUAUGAUAUGAGCG”, the “apparent Kd” value [3] was 13.3 nM and the “apparent Kd” value [4] was 13.3 nM.

With “GCGGUAAAGAUCCAUUUUUACAACAUGAGGAUCACCCAUGUGCAGGAUAUCGAAUGUUUUAUAUUCGAGAAGGGCAAUUACCGC” the “apparent Kd” value [3] was 20.7 nM and the “apparent Kd” value [4] was 57.5 nM.

For “UCGAGUCAUGAGAAGGGCUGAUGUUACAUGAGGAUCACCCAUGUCAUGGGCAGGAUAUCAUUGACACGGCUGUACCUCUCUUAA”, the “apparent Kd” value [1] was 107 nM and the “apparent Kd” value [2] was 19.3 nM.

With “CGGUAACAUGAGGAUCACCCAUGUGAGGAUAUCGUACGUUCGUCGAAAGACGAUCGUACGAGAAGGCAUGACCG” the “apparent Kd” value [3] was 47.5 nM and the “apparent Kd” value [4] was 22.2 nM.

In the case of “AAUUAUUAUUGAGGAUAUCGUAUUGAAACAAUACGAGAAGGCGGUAUAAACAUGAGGAUCACCCAUGUGAGCCUGAUGCUUAUG”, the “apparent Kd” value [3] is reported as 28.4 nM and the “apparent Kd” value [4] is reported as 58.9 nM.

With “CGUAGGAUCCAGAAGGCAUGAAACAUGAGGAUCACCCAUGUGAAACACAUGAGGAUAUGGAUCCUACGAAAAGUGCGAAAGCAC” the “apparent Kd” value [1] was 4.32 nM and the “apparent Kd” value [2] was 4.48 nM.

For “AAGGGUUGUGAGGAUAUGGCUUACCAAUUGGUACCAGAAGGCGCUACAUGAGGAUCACCCAUGUGGGUCGUCCC”, the “apparent Kd” value [3] was 51.8 nM and the “apparent Kd” value [4] was 82.9 nM.

With “GACAUUGACAAGAAGGCAAACAUGAGGAUCACCCAUGUUCUGCAUGUAUAUUGAGGAUAUUGCCAAUGUAUGUGGAUCACCCAA” the “apparent Kd” value [3] was 6.25 nM and the “apparent Kd” value [4] was 15.2 nM.

In the case of “AGCUGUGGCCGAGGAUAUCUGUUCCAUAUAACCGAAAUAUAAUCGGACAUGAGGAUCACCCAUGUAGAGAAGGCGGUCUCAGCA”, the “apparent Kd” value [3] is reported as 22.7 nM and the “apparent Kd” value [4] is reported as 24.8 nM.

In the case of “CUGGAAUACAGACAUGAGGAUCACCCAUGUUUAAGGGAGGCACAGGAUAUGUCGACGCACCAUAGACAGAAGGGUGACUUGCUU”, the “apparent Kd” value [1] is reported as 47.8 nM and the “apparent Kd” value [2] is reported as 20.3 nM.

In the case of “AAAAUCAAUGCAGGAUAUACAUGAGGAUCACCCAUGUAGGUUGACCCUAAUACGGGCGAUUUGCAGUAGAAGGGCAAGAAGAAA”, the “apparent Kd” value [3] is reported as 50.7 nM and the “apparent Kd” value [4] is reported as 63.4 nM.

In the case of “CUGUUCCGUGUAGGAUAUGCAUAUUCUCAUUAUGCAGAAGGACAUGAGGAUCACCCAUGUAUGUUAUUAUCAUGUGUUACAUGU”, the “apparent Kd” value [3] is reported as 31.4 nM and the “apparent Kd” value [4] is reported as 163 nM.

With “UGAACUAUGUAGAAGGCCCGCAUGAAAAUGACGGGAGGAUAUACAUGAGGAUCACCCAUGUGAAGAGCAAGAGGGUUUAACAGA” the “apparent Kd” value [3] was 282 nM and the “apparent Kd” value [4] was 163 nM.

In the case of “GGAUCGAAUGUGAGGAUAUGCUGGUCCUUGGAUCAGCAGAAGGCACAUGAGGAUCACCCAUGUGACCUAGAUCC”, the “apparent Kd” value [3] is reported as 32.7 nM and the “apparent Kd” value [4] is reported as 430 nM.

“UCGUCCAUGUCAGGAUAUGGCGGUAAAGAAAGGCUAGAAGGGACAUGAGGAUCACCCAUGUGCUCUUACGUGCACGGGCUGCGC” was tested, and the “apparent Kd” value [3] was 6.47 nM and the “apparent Kd” value [4] was 8.18 nM.

For “UAUAUAUAGUAAGGAUAUGUAAUUAUUUUACAAACAGAAGGUACUGACAUGAGGAUCACCCAUGUUUUAGUGUGGGCAUGUAGA”, the “apparent Kd” value [3] was 47.3 nM and the “apparent Kd” value [4] was 54.4 nM.

For “UUACUUGUGCAGAAGGGCAUUGAAUUAGGUUUUUAGGUUGAUCAGAAAUGCAGGAUAUGUUAAACAUGAGGAUCACCCAUGUAC”, the “apparent Kd” value [1] was 66.9 nM and the “apparent Kd” value [2] was 13.9 nM.

In the case of “GCUAAUUAGUGAGGAUAUACAUAAUUUAUUACUGUAGAAGGCACAAACCUCAAGACAUGAGGAUCACCCAUGUGGUAUUUAAGC”, the “apparent Kd” value [3] is reported as 151 nM and the “apparent Kd” value [4] is reported as 394 nM.

In the case of “CAGCGCUGUCGAGAGGAUAUGCGGUGAUGGACAUGAGGAUCACCCAUGUUAGCGAUAGUAUUACGGUAGAAGGCUCUACAGCUGC”, the “apparent Kd” value [1] is reported as 92.2 nM and the “apparent Kd” value [2] is reported as 16.7 nM.

“UUGGACGUCGUAGGAUAUGUAGGAUAUUCCUACAUGAGGAUCACCCAUGUUGACAUGGAAGAAGGACCGAAGGACGAUGUCCAU” was tested, and the “apparent Kd” value [1] was 148 nM and the “apparent Kd” value [2] was 691 nM.

“UUACGUACGUAUGAGGAUAUCCAUAAUAAGACAUGAGGAUCACCCAUGUAAACAAAACAAUAAUGGGAGAAGGCAUACGUACGAA” was tested, and the “apparent Kd” value [1] was 64.1 nM and the “apparent Kd” value [2] was 101 nM.

For “ACGUAACGGUGCGCGAGUGGACGGAGAAGGCAGACAUGAGGAUCACCCAUGUGAGCCUGCUAUUCUGAGGAUAUCCGUCCGCAC”, the “apparent Kd” value [3] was 38.9 nM and the “apparent Kd” value [4] was 254 nM.

For “GGUAUCCGGCAGGAUAUUGUGAGAAUCUGUAAGCGAGAAGGGCCAACAUGAGGAUCACCCAUGUACCAUUGAGA”, the “apparent Kd” value [3] was 52.3 nM and the “apparent Kd” value [4] was 45.1 nM.

For “AGGAGACAUGAGGAUCACCCAUGUGCACGUGGAGGAGGAUAUGCUAGUAGAAGAUAGAAUGCAGAAGGCCUAAGAA”, the “apparent Kd” value [1] was 72.9 nM and the “apparent Kd” value [2] was 84.8 nM.

“ACAUGAGGAUCACCCAUGUAGAAUGAAGAAGGUGGAUACUUGUGACUCACCCAUGUACAUAGGACUAAGGAUAUUCUAAUAAUU” was tested, and the “apparent Kd” value [1] was 25.1 nM and the “apparent Kd” value [2] was 23 nM.

In the case of “CACGGAUGAUCAGGAUAUGCUAAAGCAGGCUGACAUGAGGAUCACCCAUGUCCCAGAAACUGUGGGCAGAAGGGAUGUAAUGUU”, the “apparent Kd” value [1] is reported as 49.8 nM and the “apparent Kd” value [2] is reported as 12.2 nM.

“AAUAACAGAGGAUAUGCAAAAAUAAGCGGAAACGCAAGAAAACAUGAGGAUCACCCAUGUAGAAGGCUGGAUAA” was tested, and the “apparent Kd” value [3] was 23.6 nM and the “apparent Kd” value [4] was 17.6 nM.

“GUGGCAUACCGAGGAUAUUCAUAUAAUAAAUAAACAUGAGGAUCACCCAUGUGGCGAAAGCCUUGGGAGAAGGCGGAAUGCUAC” was tested, and the “apparent Kd” value [1] was 574 nM and the “apparent Kd” value [2] was 38.2 nM.

In the case of “AAUAAUCAGUAAGGAUAUACUAGCGAUUAGCUUGUAGAAGGUACAGUCUUAUGUAUAACAUGUUAACAUGAGGAUCACCCAUGU”, the “apparent Kd” value [1] is reported as 62.9 nM and the “apparent Kd” value [2] is reported as 33.3 nM.

In the case of “GCUAUCGGGUGAGGAUAUAUGAUUGUGAUUAAAAUAGAAGGCAUCUCAGAAGACAUGAGGAUCACCCAUGUAGUUAAGAUGGCC”, the “apparent Kd” value [1] is reported as 14.6 nM and the “apparent Kd” value [2] is reported as 11.4 nM.

“GGAUAGGACAGAGGAUAUACCGAUAGGAUCUACUAUCGAACAAUCCUCACAUGAGGAUCACCCAUGUAGAAGGCUGUCCUAUCG” was tested, and the “apparent Kd” value [3] was 23.9 nM and the “apparent Kd” value [4] was 274 nM.

In the case of “CGCUCACAUGAGGAUCACCCAUGUCCUAGGAGGUCAGGAUAUAGCCCGCAUCCGCUGCGGCUAGAAGGGACAGCUG”, the “apparent Kd” value [1] is reported as 203 nM and the “apparent Kd” value [2] is reported as 68.6 nM.

In the case of “CCAGUGUAAGGAUAUGACAAUGGUAUCUUCGGAUACCAUUGUCAGAAGGUACAUGAGGAUCACCCAUGUAACAC”, the “apparent Kd” value [3] is reported as 16.6 nM and the “apparent Kd” value [4] is reported as 26.5 nM.

For “AAUGCCAAUGAAGGAUAUACAAACAUGAGGAUCACCCAUGUGUCUUUCGUGUAAGUGGAAUUCGCGUAGAAGGUCAUUGACAUA”, the “apparent Kd” value [3] was 38.3 nM and the “apparent Kd” value [4] was 22.3 nM.
